Experimental data pooled from the literature.
Compare with care: the assays were run in different laboratories.
ABL1 F317I phosphorylated: Tyrosine-protein kinase ABL1, phosphorylated (ABL1, Homo sapiens, UniProt P00519, F317I)
ABL1 phosphorylated: Tyrosine-protein kinase ABL1, phosphorylated (ABL1, Homo sapiens, UniProt P00519)
ABL1 Q252H: Tyrosine-protein kinase ABL1 (ABL1, Homo sapiens, UniProt P00519, Q252H)
ABL1 M351T: Tyrosine-protein kinase ABL1 (ABL1, Homo sapiens, UniProt P00519, M351T)
ABL1 T315I non-phosphorylated: Tyrosine-protein kinase ABL1, non-phosphorylated (ABL1, Homo sapiens, UniProt P00519, T315I)
ABL1 F317L non-phosphorylated: Tyrosine-protein kinase ABL1, non-phosphorylated (ABL1, Homo sapiens, UniProt P00519, F317L)
ABL1 Q252H phosphorylated: Tyrosine-protein kinase ABL1, phosphorylated (ABL1, Homo sapiens, UniProt P00519, Q252H)
ABL1 Y253F phosphorylated: Tyrosine-protein kinase ABL1, phosphorylated (ABL1, Homo sapiens, UniProt P00519, Y253F)
ABL1 non-phosphorylated: Tyrosine-protein kinase ABL1, non-phosphorylated (ABL1, Homo sapiens, UniProt P00519)
ABL1 M351T phosphorylated: Tyrosine-protein kinase ABL1, phosphorylated (ABL1, Homo sapiens, UniProt P00519, M351T)
ABL1 H396P non-phosphorylated: Tyrosine-protein kinase ABL1, non-phosphorylated (ABL1, Homo sapiens, UniProt P00519, H396P)

SMILES	target	observed	technique	tested at	remaining binding [%]
C=CC(=O)N1CCC(C(=O)NCC(=O)N2CCN(c3nc(-c4cnc(N)nc4C(F)F)nc(N4CCOCC4)n3)CC2)CC1	ABL1 F317I phosphorylated	binding	competition with immobilised ligand	1 µM	94
CC(C)(C)c1ccc(-c2nc(CBr)nn2-c2cccc(O)c2)cc1	ABL1 phosphorylated	cell-free assay	competition with immobilised ligand	10 µM	85
CC1CCCN1c1nccc(-c2cnn3ncccc23)n1 (centres unmarked)	ABL1 Q252H	binding		1 µM	97
Cc1cc(NC(=O)c2cccc(S(F)(F)(F)(F)F)c2)cc(-n2ccn3nc(-c4cccnc4)cc23)c1	Tyrosine-protein kinase ABL1, non-phosphorylated (ABL1, Homo sapiens, UniProt P00519, F317I)	binding	competition with immobilised ligand	1 µM	100
c1cnn2ncc(-c3ccnc(N4CCC45COC5)n3)c2c1	ABL1 M351T	binding		1 µM	48
O=C(c1ccc(Nc2ncc(Cl)c(-c3ccc(Cl)s3)n2)cc1)N1CCC(N2CCCC2)CC1	ABL1 T315I non-phosphorylated	binding	competition with immobilised ligand	1 µM	0
N#Cc1ccc(Nc2ccc3[nH]c(=O)[nH]c3c2)c(Cl)c1	ABL1 F317L non-phosphorylated	cell-free assay	competition with immobilised ligand	1 µM	100
Cc1cnn2ncc(-c3ccnc(N(C)C)n3)c2c1	Tyrosine-protein kinase ABL1 (ABL1, Homo sapiens, UniProt P00519, H396P)	binding		1 µM	81
COc1cnc(Nc2cccc(S(N)(=O)=O)c2)nc1N1CCN(c2ccccc2)C(=O)C1	ABL1 Q252H phosphorylated	binding	competition with immobilised ligand	1 µM	87
Cc1c(C(=O)O)cc(-c2ccc(C3CCNCC3)cc2)c2ccc(-c3ccc(C(F)(F)F)cc3)cc12	ABL1 F317I phosphorylated	binding		1 µM	100
O=C(Nc1c[nH]nc1C(=O)NC1CCNCC1)c1cc(F)cc(F)c1	Tyrosine-protein kinase ABL1, phosphorylated (ABL1, Homo sapiens, UniProt P00519, E255K)	binding	competition with immobilised ligand	1 µM	100
CS(=O)(=O)N1CCCC(NC(=O)[C@H](CCC2CCCCC2)NC(=O)c2ccc(CNC(=O)c3cnc4ccccn34)cc2)C1 (some centres unmarked)	ABL1 Y253F phosphorylated	cell-free assay	competition with immobilised ligand	0.1 µM	76
CNC(=O)[C@@H]1CC[C@@H](n2c(-c3ccc4cnccc4c3)nc3ccc(C(=O)NCc4cccc(C(N)=O)c4)cc32)C1	ABL1 Y253F phosphorylated	binding	competition with immobilised ligand	1 µM	100
CN(C)c1nccc(-c2cnn3ncccc23)n1	Tyrosine-protein kinase ABL1 (ABL1, Homo sapiens, UniProt P00519, T315I)	binding		1 µM	80
O=C(NCCCN1CCOCC1)c1ccc(Nc2ncc(Cl)c(-c3ccc(Cl)s3)n2)cc1	Tyrosine-protein kinase ABL1, non-phosphorylated (ABL1, Homo sapiens, UniProt P00519, Q252H)	binding	competition with immobilised ligand	1 µM	11
CN1CCN(c2ccc(Nc3nccc(-c4ccccc4)n3)cc2C(F)(F)F)CC1	Tyrosine-protein kinase ABL1 (ABL1, Homo sapiens, UniProt P00519, E255K)	binding		10 µM	22
CCCOc1ccc([C@@H]2[C@@H](C(=O)O)[C@H](c3ccc4c(c3)OCO4)CN2CC(=O)Nc2c(CC)cccc2CC)cc1	ABL1 T315I non-phosphorylated	cell-free assay	competition with immobilised ligand	1 µM	83
Cc1cnc(Nc2ccc(C(=O)N3CCC(N4CCCC4)CC3)cc2)nc1-c1cc2ccccc2s1	ABL1 F317L non-phosphorylated	binding	competition with immobilised ligand	1 µM	59

SMILES	target	observed	technique	tested at	remaining binding [%]
F[C@@H]1CCN(c2nccc(-c3cnn4ncccc34)n2)C1	Tyrosine-protein kinase ABL1 (ABL1, Homo sapiens, UniProt P00519, F317L)	binding		1 µM	100
C[C@@H](c1ccc(-n2cnc3c(N)ncnc32)cc1)N1CCc2nn(C)c(Cc3ccccc3)c2C1=O	ABL1 non-phosphorylated	binding	competition with immobilised ligand	0.1 µM	15
O=C(c1ccc(Nc2nccc(-c3cc4ccccc4s3)n2)cc1)N1CCC(N2CCCC2)CC1	ABL1 M351T phosphorylated	binding	competition with immobilised ligand	1 µM	17
CN(C)c1nccc(-c2cnc3ncccn23)n1	ABL1 M351T	binding		1 µM	78
CC(=O)N1CCC(c2ccc(C(=O)NC3=NCCN3)cc2C(F)(F)F)CC1	ABL1 non-phosphorylated	cell-free assay	competition with immobilised ligand	1 µM	95
O=C(NCC1CCOCC1)c1n[nH]cc1NC(=O)c1c(F)cccc1F	ABL1 H396P non-phosphorylated	binding	competition with immobilised ligand	1 µM	76
O=C(c1ccc(Nc2ncc(Cl)c(-c3cc4ccccc4s3)n2)cc1)N1CCC(N2CCCC2)CC1	ABL1 F317L non-phosphorylated	binding	competition with immobilised ligand	1 µM	63
CCN1CCN(Cc2ccc(C(=O)Nc3ccc(C)c(Oc4ccc5c(c4)CC(=O)N5)c3)cc2C(F)(F)F)CC1	ABL1 M351T phosphorylated	binding	competition with immobilised ligand	1 µM	55
Nc1c(C(=O)NCc2ccc(C(=O)NCCCC3CCCCC3)cc2)cnn1-c1ccccc1	ABL1 Q252H phosphorylated	cell-free assay	competition with immobilised ligand	0.1 µM	98
O=C(NCCCN1CCOCC1)c1ccc(Nc2nccc(-c3cc4ccccc4s3)n2)cc1	ABL1 H396P non-phosphorylated	binding	competition with immobilised ligand	1 µM	24
COc1cnc(Nc2cccc(S(N)(=O)=O)c2)nc1N1CCN(c2ccccc2)CC1	ABL1 T315I non-phosphorylated	binding	competition with immobilised ligand	1 µM	89
N[C@@H]1CCN(c2nccc(-c3cnn4ncccc34)n2)C1	ABL1 Q252H	binding		1 µM	74
CC(=O)N1CCC(c2ccc(C(=O)NC(=N)N)cc2C(F)(F)F)CC1	ABL1 Q252H phosphorylated	cell-free assay	competition with immobilised ligand	1 µM	100
C[C@H]1CCN(c2nccc(-c3cnn4ncccc34)n2)C1	ABL1 phosphorylated	binding		1 µM	59
Nc1ncc2c(n1)-c1c([nH]c3ccc(C#CC4CC4)cc13)CCCC2	ABL1 T315I non-phosphorylated	binding	competition with immobilised ligand	1 µM	79
COc1ncc2cc3ccccc3nc2c1C#N	ABL1 Q252H phosphorylated	cell-free assay	competition with immobilised ligand	5 µM	99
c1cncc(-c2cccc(Nc3nccc(NC4CCCCC4)n3)c2)c1	Tyrosine-protein kinase ABL1, phosphorylated (ABL1, Homo sapiens, UniProt P00519, F317L)	binding	competition with immobilised ligand	10 µM	61
